Bioassay records as filed in PubChem BioAssay.
Xi reactivation: X-chromosome reactivation activator. XiGFP mouse fibroblasts, % GFP-positive cells imaging, 3 d; cells co-treated with 5-aza-dC sensitizer; scaled so ellipticine positive control = 100%. activation, % at 7.58 µM. actives 0.055% (n = 360,000);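 active = mean normalized replicate activation at least 10% and every replicate at or above 10%; inconclusive = only one of the two criteria met; inactive = mean below 10% and not all replicates reach 10%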
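System: SV40-immortalized XiGFP fibroblast cells, line 68-5-11 / Incubation: 3-day compound exposure, then 15 min fixation at room temperature / Compound: single concentration per compound, delivered by pin transfer / Buffer or medium: DMEM plus 5-aza-dC sensitizer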
DENV2 CPE rescue: protects cells from dengue virus 2 cytopathic effect; DENV2-infected cells, cytopathic effect rescue, plate reader; CPE inhibition, % at 9.99 µM; actives 1.7% (n = 350,000); in the data active = CPE inhibition above about 20%, passing the limit was not always enough; inconclusive = no clear call, values can overlap the other calls; tested in BHK-21 cells
SIRT5 block: inhibitors of human sirtuin-5 desuccinylase; Q9NXA8; Purified SirT5, succinyl-peptide AMC, trypsin-coupled fluorescence; inhibition, % at 15 µM; actives 1.1% (n = 330,000); in the data active = inhibition above about 15%; inconclusive = no clear call, values can overlap the other calls
Target sequence (Q9NXA8 whole entry, looked up): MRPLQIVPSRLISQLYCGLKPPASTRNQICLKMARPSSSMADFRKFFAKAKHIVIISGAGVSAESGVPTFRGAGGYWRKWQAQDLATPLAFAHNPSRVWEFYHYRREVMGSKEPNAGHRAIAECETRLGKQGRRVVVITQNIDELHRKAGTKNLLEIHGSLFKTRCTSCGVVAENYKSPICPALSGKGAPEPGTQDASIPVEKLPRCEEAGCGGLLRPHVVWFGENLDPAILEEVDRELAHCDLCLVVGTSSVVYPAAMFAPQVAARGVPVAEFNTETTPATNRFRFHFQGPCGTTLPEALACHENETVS
FN deposition inh: fibronectin deposition inhibition; AH1F fibroblasts, Alexa488-fibronectin deposition fluorescence, overnight; inhibition, % at 12.6 µM; actives 0.086% (n = 350,000);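 active = mean inhibition across replicates of 30% or more, regardless of how many single replicates reach that level; inconclusive = mean under 30% yet at least half of replicates reach 30%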
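Schedule: 1 h cell adhesion before compound, then overnight fibronectin incubation; test system: AH1F fibroblast monolayer depositing Alexa488-labelled fibronectin into matrix; quantity: 10000 AH1F cells per well; probe or stimulus: fluorescent fibronectin at 24 nM final; signal: fluorescence, ex 485 nm, em 525 nm; evaluation: percent inhibition as loss of matrix-bound fibronectin fluorescence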
ARNT TACC3 PPI: disrupts binding between human ARNT and TACC3; Q9Y6A5; AlphaScreen His-ARNT PAS-B/GST-TACC3 binding, luminescence; TACC3 fragment carries E629A point mutation; inhibition, % at 9.99 µM; actives 0.66% (n = 390,000); AID 623870;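 active = mean inhibition of replicates at least 50% and at least half of replicates each reaching 50%; inconclusive = half or more replicates reach 50% but mean below 50%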
FGF22 binding: binders of recombinant human FGF22 by thermal shift | actives 1.5% (n = 340,000) | SYPRO orange fluorescence; percent of sucrose octasulfate shift, DMSO zero | Q9HCT0 | activity (Tm shift, normalised), % at 9.99 µM;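 active = mean Tm shift, scaled 0 neutral to 100 positive control, at about 1.3% or above, every replicate too, limit read from the data; inconclusive = no clear call, values can overlap the other calls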
Target sequence (Q9HCT0 whole entry, looked up): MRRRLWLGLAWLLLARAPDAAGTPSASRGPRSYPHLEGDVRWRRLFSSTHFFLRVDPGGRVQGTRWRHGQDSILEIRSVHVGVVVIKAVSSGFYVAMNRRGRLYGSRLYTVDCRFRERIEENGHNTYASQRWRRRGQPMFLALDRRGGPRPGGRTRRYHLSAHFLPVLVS
Each line names hits and unclear results; the compound was inactive in the other large screens; ! = not confirmed by another sample. A selection: hits, their analogues and other compounds. The true share with any hit is near 3.8%.

C=Cc1cnc([N+](=O)[O-])n1C	Xi reactivation 88 (no result: ARNT TACC3 PPI)
CO[C@H]1CN(C)C(=O)c2cc(NC(=O)CC(F)(F)F)ccc2OC[C@H](C)N(CC2CC2)C[C@@H]1C	none (no result: ARNT TACC3 PPI)
COc1ccc(CN2CC3(CN(C(=O)C4CCC4)C3)c3c(n(C)c4cc(OC)ccc34)[C@H]2CO)cc1	none (no result: SIRT5 block, FN deposition inh, ARNT TACC3 PPI)
CCOc1ccc(NC(=S)N(CCc2ccncc2)C(C)C)cc1	none
Cc1ccc(S(=O)(=O)N2C[C@]3(O)C[C@@H]4C(=O)N(c5ccccc5)C(=O)[C@@H]4C[C@]3(OC(=O)Nc3c(C)noc3C)C2)cc1	none (no result: ARNT TACC3 PPI)
O=C(Nc1ccccc1F)N1CC(=O)N2[C@H](CO)[C@H](c3ccc(-c4ccc(F)cc4)cc3)[C@@H]2C1	none (no result: DENV2 CPE rescue, SIRT5 block, FN deposition inh, ARNT TACC3 PPI, FGF22 binding)
COc1ccc(C(=O)N/N=C/c2cccc3cccnc23)cc1	ARNT TACC3 PPI 88 (no result: Xi reactivation, DENV2 CPE rescue, SIRT5 block, FN deposition inh, FGF22 binding)
O=C(Nc1nnc([C@H]2C[C@H](O)[C@@H](CO)O2)s1)c1ccccc1F	DENV2 CPE rescue 29 (no result: ARNT TACC3 PPI)
COCCNc1nnc(SCC(=O)NC(=O)c2ccccc2OC)s1	none (no result: FN deposition inh)
O=C(CCS(=O)(=O)Cc1ccccc1)NCCc1ccccc1	FGF22 binding 43 (no result: FN deposition inh)
C[C@H](CO)N1C[C@H](C)[C@@H](CN(C)S(=O)(=O)c2cn(C)cn2)Oc2ccc(NC(=O)Nc3cccc4ccccc34)cc2CC1=O	DENV2 CPE rescue 86 (no result: ARNT TACC3 PPI)
CCN=C1NC(c2ccccc2C(F)(F)F)C(C(=O)OC)=C(C)N1C (stereo not given)	DENV2 CPE rescue 21 (no result: ARNT TACC3 PPI)
C[C@@H]1CCCCO[C@H](CN(C)Cc2ccc(Cl)c(Cl)c2)[C@@H](C)CN([C@@H](C)CO)C(=O)c2cc(NS(=O)(=O)c3ccccc3)ccc2O1	DENV2 CPE rescue 24 (no result: Xi reactivation, FN deposition inh)
CC(C)NC(=O)N(C)C[C@H]1Oc2c(NS(C)(=O)=O)cccc2C(=O)N([C@H](C)CO)C[C@@H]1C	none
C[C@H]1CN([C@@H](C)CO)C(=O)Cc2cc(NS(=O)(=O)c3ccccc3)ccc2O[C@@H]1CN(C)Cc1ccc(-c2ccccc2)cc1	DENV2 CPE rescue 40.1 (no result: FN deposition inh)
CN(C)c1cc(N/N=C\c2ccccc2)nc(N(C)C)n1	FGF22 binding 43.0
COc1cccc(S(=O)(=O)N2CC[C@@H]3[C@H]2c2cc(Br)ccc2N[C@@H]3CO)c1	none (no result: SIRT5 block)
CN(C)CC#Cc1ccc([C@H]2[C@@H](CO)N3CCCCN(S(=O)(=O)c4ccccc4)C[C@@H]23)cc1	DENV2 CPE rescue 44.1 (no result: FN deposition inh)
C[C@H](CO)N1C[C@H](C)[C@@H](CN(C)Cc2ccccc2)Oc2c(NS(C)(=O)=O)cccc2C1=O	DENV2 CPE rescue 39.1! (no result: FN deposition inh)
C[C@@H]1CN([C@@H](C)CO)C(=O)c2cc(NC(=O)C3CCCCC3)ccc2O[C@@H]1CN(C)Cc1ccc(C(=O)Nc2ccccc2N)cc1	none (no result: FN deposition inh)
O=C(O)c1cc2n(n1)C(C(F)(F)F)CC(C1CC1)N2 (stereo not given)	FGF22 binding 43
Cn1c(=O)n(C)c2cc(/C=N/N=C3/NC(=O)C(CC(=O)O)S3)ccc21 (stereo not given)	SIRT5 block 19
O=C(O)CC1S/C(=N/N=C/C=C/c2ccccc2[N+](=O)[O-])NC1=O (stereo not given)	ARNT TACC3 PPI 34 (no result: DENV2 CPE rescue, SIRT5 block, FGF22 binding)
O=C(NCC[C@@H]1CC[C@@H](NC(=O)C2CCOCC2)[C@@H](CO)O1)Nc1ccc(Cl)cc1	DENV2 CPE rescue 38 (no result: FN deposition inh, ARNT TACC3 PPI)
CNC[C@@H]1Oc2ccc(NC(=O)Nc3ccccc3)cc2CC(=O)N([C@@H](C)CO)C[C@H]1C	DENV2 CPE rescue inconclusive (no result: Xi reactivation, FN deposition inh)
O=C(Nc1ccc(Cl)cc1)N[C@H]1CC[C@@H](CCNS(=O)(=O)c2ccccc2F)O[C@@H]1CO	none
COc1cccc2cc(C(=O)Nc3ccc(F)cc3)c(=Nc3ccc(C(=O)O)cc3)oc12	FGF22 binding 43
C[C@@H]1CN([C@H](C)CO)C(=O)c2cc(C#Cc3ccncc3)cnc2O[C@H]1CN(C)C(=O)CN(C)C	none
CNS(=O)(=O)c1ccc(NC(=S)Nc2ccc3c(c2)OCO3)cc1	FGF22 binding 43
CC(=O)N1C[C@H]2[C@@H](c3ccccc31)[C@@H](CO)N2C(=O)Nc1ccc(F)cc1	none (no result: FN deposition inh)
CC(C)NC(=O)Nc1ccc2c(c1)CC(=O)N(C)C[C@H](C)[C@@H](CN(C)C(=O)NC(C)C)O2	none (no result: DENV2 CPE rescue, SIRT5 block, ARNT TACC3 PPI, FGF22 binding)
CCC(=O)c1ccc(OCC(=O)N2CCCC2)c(OC)c1	FGF22 binding 44
Cc1cc2c(N=O)c(NO)ccc2[nH]1	ARNT TACC3 PPI 80 (no result: Xi reactivation, DENV2 CPE rescue, SIRT5 block, FN deposition inh, FGF22 binding)
